From ChEMBL document CHEMBL4184325, “Discovery of 4,7-Diamino-5-(4-phenoxyphenyl)-6-methylene-pyrimido[5,4- b]pyrrolizines as Novel Bruton's Tyrosine Kinase Inhibitors” (J Med Chem, 2018)
Calls of active or inactive are those of the source. The calls are words filed in the database; no cut-off is given here.

Columns and labels:
[1] = tested on: Mus musculus; experiment: Toxicity in CB17 SCID nude mouse xenografted with human TMD8 cells assessed as change in body weight at 5 mg/kg, po qd administered for 13 consecutive days measured during compound dosing; format: organism-based; details: in vivo
Method in brief: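 Female CB-17 SCID mice, 4-5 weeks old, were inoculated subcutaneously in the right axilla with about 2×10^6 TMD8 cells. At ~100-200 mm³ they were randomized (n = 6/group) and dosed orally once daily: vehicle for 13 days, 5 mg/kg/day for 13 days, 15 mg/kg/day for 17 days.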

[2] = tested on: TMD8; experiment: Cell cycle arrest in human TMD8 cells assessed as accumulation at G1 phase at 1 nM after 48 hrs by propidium iodide staining-based flow cytometric method (reference value: 51.33%); format: functional
[3] = tested on: TMD8; experiment: Cell cycle arrest in human TMD8 cells assessed as accumulation at G2 phase at 1 nM after 48 hrs by propidium iodide staining-based flow cytometric method (reference value: 14.53%); format: functional
[4] = tested on: TMD8; experiment: Induction of apoptosis in human TMD8 cells assessed as early apoptotic cells at 1000 nM after 72 hrs by Annexin-FITC/propidium iodide staining-based flow cytometric method (reference value: 7.98%); format: functional
[5] = target: T1, Receptor-type tyrosine-protein kinase FLT3 (Homo sapiens, UniProt P36888); experiment: Inhibition of recombinant human FLT3 using Poly(Glu, Tyr) 4:1 as substrate after 1 hr by ELISA
T1 sequence (P36888 whole entry): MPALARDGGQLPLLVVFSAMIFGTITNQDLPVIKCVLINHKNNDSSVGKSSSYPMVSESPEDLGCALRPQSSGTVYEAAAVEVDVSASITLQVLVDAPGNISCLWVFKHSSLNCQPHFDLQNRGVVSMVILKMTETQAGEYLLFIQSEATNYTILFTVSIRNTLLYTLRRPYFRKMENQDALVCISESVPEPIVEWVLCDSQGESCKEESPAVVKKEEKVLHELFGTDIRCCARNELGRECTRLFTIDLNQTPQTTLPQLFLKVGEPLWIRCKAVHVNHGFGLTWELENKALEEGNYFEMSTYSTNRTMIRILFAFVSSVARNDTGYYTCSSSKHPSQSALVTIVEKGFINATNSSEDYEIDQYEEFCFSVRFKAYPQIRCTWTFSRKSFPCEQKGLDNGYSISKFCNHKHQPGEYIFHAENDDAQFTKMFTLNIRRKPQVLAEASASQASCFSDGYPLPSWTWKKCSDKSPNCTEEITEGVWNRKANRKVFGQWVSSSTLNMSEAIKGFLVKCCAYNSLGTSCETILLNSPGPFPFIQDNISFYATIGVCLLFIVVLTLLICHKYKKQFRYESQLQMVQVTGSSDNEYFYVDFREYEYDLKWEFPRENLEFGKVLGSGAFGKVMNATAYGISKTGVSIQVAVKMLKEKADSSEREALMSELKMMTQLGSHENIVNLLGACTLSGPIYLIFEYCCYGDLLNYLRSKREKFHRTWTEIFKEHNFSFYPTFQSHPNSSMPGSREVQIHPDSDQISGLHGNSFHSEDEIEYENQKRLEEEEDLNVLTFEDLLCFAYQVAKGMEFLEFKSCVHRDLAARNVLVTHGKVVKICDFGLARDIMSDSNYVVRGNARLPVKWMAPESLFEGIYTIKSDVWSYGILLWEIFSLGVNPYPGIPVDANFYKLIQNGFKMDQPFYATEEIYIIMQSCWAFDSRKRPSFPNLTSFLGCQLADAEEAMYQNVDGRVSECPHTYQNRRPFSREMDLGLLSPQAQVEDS
Method in brief: (§1)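 Kinase activity was measured by ELISA on wells precoated with 20 µg/mL poly(Glu,Tyr) 4:1. Enzyme was incubated with compound in 50 mM HEPES pH 7.4, 20 mM MgCl2, 0.1 mM MnCl2, 0.2 mM Na3VO4, 1 mM DTT with 5 µM ATP at 37 °C for 1 h. Phosphotyrosine was detected with PY99 antibody, HRP secondary and OPD, read at A492. IC50 is the mean of duplicates.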

[6] = tested on: TMD8; experiment: Cell cycle arrest in human TMD8 cells assessed as accumulation at G2 phase at 100 nM after 48 hrs by propidium iodide staining-based flow cytometric method (reference value: 14.53%); format: functional
[7] = Drug metabolism in rat liver microsomes assessed as (S)-N-(4-amino-5-(4-hydroxyphenyl)-6-methylene-7,8-dihydro-6H-pyrimido[5,4-b]pyrrolizin-7-yl)acrylamide formation after 3 hrs; format: ADME, microsome
[8] = tested on: TMD8; experiment: Antiproliferative activity against human TMD8 cells xenografted in CB17 SCID nude mouse assessed as decrease in Ki-67 expression at 15 mg/kg, […] by […] immunohistochemical analysis; format: functional, organism-based
[9] = target: Tyrosine-protein kinase BTK (Homo sapiens, UniProt Q06187); experiment: Inhibition of recombinant human BTK using Poly(Glu, Tyr) 4:1 as substrate after 1 hr by ELISA
[10] = tested on: Mus musculus; experiment: Toxicity in CB17 SCID nude mouse xenografted with human TMD8 cells assessed as change in body weight at 15 mg/kg, po qd administered for 13 consecutive days measured during compound dosing up to day 17 post dose; format: organism-based; details: in vivo
[11] = Drug metabolism in human liver microsomes assessed as (S,E)-N-(4-amino-6-methylene-5-(4-phenoxyphenyl)-7,8-dihydro-6H-pyrimido[5,4-b]pyrrolizin-7-yl)-3-hydroxyacrylamide formation after 3 hrs; format: ADME, microsome
[12] = Drug metabolism in human liver microsomes assessed as (S)-N-(4-amino-5-(4-hydroxyphenyl)-6-methylene-7,8-dihydro-6H-pyrimido[5,4-b]pyrrolizin-7-yl)acrylamide formation after 3 hrs; format: ADME, microsome
[13] = tested on: TMD8; experiment: Cell cycle arrest in human TMD8 cells assessed as accumulation at G1 phase at 100 nM after 48 hrs by propidium iodide staining-based flow cytometric method (reference value: 51.33%); format: functional
[14] = target: T2, Tyrosine-protein kinase TXK (Homo sapiens, UniProt P42681); experiment: Inhibition of recombinant human TXK using Poly(Glu, Tyr) 4:1 as substrate after 1 hr by ELISA; method in brief: as §1
T2 sequence (P42681 whole entry): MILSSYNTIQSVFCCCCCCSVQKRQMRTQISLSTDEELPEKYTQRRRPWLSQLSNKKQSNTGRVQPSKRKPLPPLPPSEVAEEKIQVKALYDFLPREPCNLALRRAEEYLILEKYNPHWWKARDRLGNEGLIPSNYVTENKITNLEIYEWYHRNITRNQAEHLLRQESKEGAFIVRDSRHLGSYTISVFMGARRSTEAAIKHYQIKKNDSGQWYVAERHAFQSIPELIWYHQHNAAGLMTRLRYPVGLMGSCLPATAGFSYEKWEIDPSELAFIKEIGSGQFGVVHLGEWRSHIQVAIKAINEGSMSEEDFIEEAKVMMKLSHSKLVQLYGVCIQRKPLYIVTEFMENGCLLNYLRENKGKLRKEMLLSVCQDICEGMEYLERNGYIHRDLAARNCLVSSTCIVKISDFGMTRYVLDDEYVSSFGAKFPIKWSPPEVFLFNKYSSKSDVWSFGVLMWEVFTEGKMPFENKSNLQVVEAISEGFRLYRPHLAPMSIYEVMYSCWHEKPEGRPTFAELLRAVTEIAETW

[15] = tested on: Mus musculus; experiment: In vivo inhibition of BTK autophosphorylation at Y223 in human TMD8 cells xenografted in CB17 SCID nude mouse at 15 mg/kg, […] by Western blot method; format: functional, organism-based

Sequence of Tyrosine-protein kinase BTK (Q06187 whole entry): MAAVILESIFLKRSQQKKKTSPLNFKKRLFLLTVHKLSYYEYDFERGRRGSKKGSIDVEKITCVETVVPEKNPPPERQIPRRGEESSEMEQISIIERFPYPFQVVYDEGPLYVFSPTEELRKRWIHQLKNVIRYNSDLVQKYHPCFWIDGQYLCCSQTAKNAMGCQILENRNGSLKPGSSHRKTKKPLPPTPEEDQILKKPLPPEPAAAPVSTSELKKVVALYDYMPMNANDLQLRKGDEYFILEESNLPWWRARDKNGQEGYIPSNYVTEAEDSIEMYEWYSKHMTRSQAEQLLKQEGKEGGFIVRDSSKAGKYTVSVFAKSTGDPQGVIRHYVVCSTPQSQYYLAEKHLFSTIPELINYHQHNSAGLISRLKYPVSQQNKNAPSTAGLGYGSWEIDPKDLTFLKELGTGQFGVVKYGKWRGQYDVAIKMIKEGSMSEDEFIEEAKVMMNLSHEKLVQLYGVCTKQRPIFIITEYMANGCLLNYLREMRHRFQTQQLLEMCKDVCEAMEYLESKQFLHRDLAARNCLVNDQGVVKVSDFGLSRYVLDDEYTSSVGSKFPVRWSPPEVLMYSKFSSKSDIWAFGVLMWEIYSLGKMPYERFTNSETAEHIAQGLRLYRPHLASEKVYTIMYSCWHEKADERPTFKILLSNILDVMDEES

Which Activity [1] does the source give for `C=CC(=O)N[C@@H]1Cn2c(c(-c3ccc(Oc4ccccc4)cc3)c3c(N)ncnc32)C1=C` here?
The Activity was “Non-Toxic”.

And the Activity [2]?
The Activity was 57.41%.

And the Activity [3]?
The Activity was 17.32%.

And the Activity [4]?
The Activity was 51.1%.

And the IC50 [5]?
The IC50 was 55 nM.

And the Activity [6]?
Its Activity is 10.04%.

What about the Drug metabolism [7] of the same molecule?
The Drug metabolism was “Metabolite_Detected”.

What about the Activity [8] of the same molecule?
The Activity was “Active”.

What about the IC50 [9] of the same molecule?
Its IC50 is 0.4 nM.

And the Activity [10]?
Its Activity is “Non-Toxic”.

What about the Drug metabolism [11] of the same molecule?
The Drug metabolism was “Metabolite_Detected”.

What about the Drug metabolism [12] of the same molecule?
The Drug metabolism was “Metabolite_Detected”.

What about the Activity [13] of the same molecule?
The Activity was 77.17%.

What about the IC50 [14] of the same molecule?
Its IC50 is 2.5 nM.

What about the inhibition [15] of the same molecule?
The inhibition was “Active”.
